Screens from PubChem.
PAD4 inh = human PAD4 inhibitors, primary screen, biochemical, fluorescence polarization, 1536-well format | recombinant PAD4, RCA probe fluorescence polarization | inhibition, % at 6.36 µM | actives 0.41% (n = 330,000) | Protein-arginine deiminase type-4 (Homo sapiens), Q9UM07 | AID 485272, 2010;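 active = percent inhibition above a cutoff equal to the mean of all tested compounds plus 3 SD, cut at about 15% in these data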;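 also: 0% = PAD4 with RCA probe and DMSO and 100% = probe without PAD4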
PRMT1 FP inh = PRMT1 methyltransferase inhibitors, primary screen, biochemical, fluorescence polarization. recombinant PRMT1, activity-based probe fluorescence polarization. inhibition, % at 2.79 µM. actives 1.3% (n = 370,000). AID 652257, 2013;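 active = inhibition above about 21% made by adding two undisclosed values, limit read from the data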
Target sequence (Q99873 whole entry, looked up): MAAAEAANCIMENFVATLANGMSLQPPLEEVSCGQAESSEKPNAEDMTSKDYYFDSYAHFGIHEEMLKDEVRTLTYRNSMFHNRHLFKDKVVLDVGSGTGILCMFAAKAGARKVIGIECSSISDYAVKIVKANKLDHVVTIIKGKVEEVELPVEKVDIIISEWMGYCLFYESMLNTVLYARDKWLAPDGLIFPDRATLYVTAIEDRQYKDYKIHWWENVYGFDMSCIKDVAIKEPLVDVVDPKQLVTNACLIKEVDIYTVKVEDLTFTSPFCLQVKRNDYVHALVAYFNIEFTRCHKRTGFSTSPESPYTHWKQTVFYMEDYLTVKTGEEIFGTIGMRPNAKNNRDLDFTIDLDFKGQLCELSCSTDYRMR
TCR-CD3 inh = inhibitors of human TCR-CD3 interaction, primary screen, biochemical, fluorescence, TAMRA-labeled TCR probe; T-cell receptor (TCR); inhibition, % at 9.4 µM; actives 0.37% (n = 360,000); in the data active = inhibition above about 19%;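 also: recombinant mutant TCR 2C K166C tagged with TAMRA read by polarization; 0% = receptor in buffer alone and 100% = receptor with positive control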
HTRA1 inh = HTRA1 serine protease inhibitors, primary screen, biochemical, fluorescence polarization, HTS; actives 0.5% (n = 340,000); recombinant HTRA1, FP-rhodamine activity-based probe; inhibition, % at 5.96 µM; AID 504803, 2011; Q92743; in the data active = inhibition above about 36%;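 also: 0% = enzyme with DMSO and 100% = wells lacking enzyme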
ABHD4 inh = ABHD4 inhibitors, primary screen, biochemical, fluorescence polarization, mouse | AID 720543, 2013 | purified mABHD4, FP-Rh probe fluorescence polarization | actives 0.54% (n = 370,000) | (Lyso)-N-acylphosphatidylethanolamine lipase (Mus musculus), Q8VD66 | inhibition, % at 8.92 µM;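 active = inhibition exceeding the mean over every tested compound plus 3 SD, cut at about 30% in these data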;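 also: 0% = plate median of compound wells and 100% = S159A mutant with DMSO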
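system = mouse ABHD4 enzyme, wild type | medium = HEPES pH 7.0, NaCl, Pluronic buffer | also added = FP-Rh probe | incubation = Enzyme–compound pre-incubation 45 min, then probe 60 min, both 25 °C | technique = fluorescence polarization, excitation 525 nm, emission 598 nm, BODIPY TMR filters | controls = S159A mutant high control, sample median low control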
SIAE primary = human SIAE inhibitors, primary screen, biochemical, fluorescence polarization, FP-Rh probe, 1536-well HTS | Sialate O-acetylesterase (Homo sapiens), Q9HAT2 | SIAE FP-Rh probe binding | inhibition, % at 9.66 µM | actives 0.69% (n = 370,000) | AID 1053197, 2014;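 active = inhibition above a cutoff: mean of compounds within the control limits plus 3 SD of those, cut at about 17% in these data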;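 also: 0% = plate median of compound wells and 100% = probe without SIAE protein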
PRMT1 confirm = PRMT1 methyltransferase inhibitors, confirmation, biochemical, fluorescence polarization, triplicate. shares compounds with PRMT1 FP inh. recombinant His-PRMT1, activity-based probe fluorescence polarization. inhibition, % at 2.79 µM. actives 42% (n = 3,300);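 active = mean inhibition across replicates above the hit cutoff derived for the earlier primary screen, cut at about 22% in these data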
* hit, by the source's call; x = no result shown. A selection: hits, their analogues and other compounds. The true share with any hit is near 2.9%.

SMILES | PAD4 inh | PRMT1 FP inh | TCR-CD3 inh | HTRA1 inh | ABHD4 inh | SIAE primary | PRMT1 confirm
Nc1cc(S(=O)(=O)O)cc2ccc(S(=O)(=O)O)cc12 | x | 35* | -1 | 5 | 17 | 1 | 10
O=c1c2ccccc2sn1-c1ccc(Cl)cc1 | x | 90* | 4 | 1 | 19 | 3 | 86*
CCOC(=O)C(C)N1C(=O)S/C(=C\c2ccc(-c3ccccc3C(=O)O)o2)C1=O (centres undefined) | -7 | 29* | -1 | -1 | 8 | -14 | 4
COc1ccc(N2C(=O)CC(N3CCC(O)(c4cccc(C(F)(F)F)c4)CC3)C2=O)cc1 (centres undefined) | 2 | 61* | -6 | 2 | -10 | -2 | -3
CN(C)CC1CC/C(=C\c2ccc(O)cc2)C1=O (centres undefined) | x | 53* | 2 | -13 | 0 | 0 | 45*
O=C1CC(N2CCC(O)(c3ccc(Cl)cc3)CC2)C(=O)N1Cc1ccc(N2CCCC2=O)cc1 (centres undefined) | 0 | 63* | 8 | -2 | 4 | 8 | 4
Cc1[nH]c2ccccc2c1C(=O)c1c(N)[nH]c(C(=O)c2ccc(Br)cc2)c1-c1ccc(Br)cc1 | x | -1 | 6 | x | -6 | 9 | x
Cc1ccc(S(=O)(=O)NCC23C=CC(O2)C2C(=O)N(c4ccccc4)C(=O)C23)cc1 (centres undefined) | 3 | 81* | 6 | 10 | 0 | 2 | 11
COc1ccccc1C(=O)Nc1nc2ccccc2s1 | 0 | 0 | -5 | -15 | -16 | -8 | x
COc1ccc(CNS(=O)(=O)CC2NCc3cc(OC)ccc32)cc1 (centres undefined) | x | 0 | x | x | -2 | -3 | x
COC(=O)C1CN(Cc2ccc(F)cc2)CCS(=O)(=O)N1Cc1ccc(C)cc1 (centres undefined) | x | -5 | x | x | -3 | -1 | x
Cc1cc(NS(=O)(=O)C2CCN(C(=O)Cc3ccc(Cl)c(Cl)c3)CC2)no1 | x | 2 | x | x | 3 | -2 | x
CNc1ccccc1/C(O)=C(\C#N)C(=O)NCc1cccc2ccccc12 | x | 3 | x | x | -9 | -3 | x
CC[n+]1c(/C=C(\C)SC)sc2ccccc21 | -3 | 34* | 1 | 3 | 3 | 0 | 13
COC(=O)C1=C(C)N(Cc2ccc(C(F)(F)F)cc2)C(=NCc2ccc(C(F)(F)F)cc2)NC1c1ccccc1C(F)(F)F (centres undefined) | x | -6 | -2 | x | 7 | -8 | x
COc1ccc(OCCn2cc(/C=N/NC(=O)c3ccncc3)c3ccccc32)cc1 | -6 | -1 | 3 | -5 | 1 | 12 | x
CC(=O)c1cccc(-n2c(CCC(=O)O)ccc2-c2cccs2)c1 | -1 | 68* | 0 | 1 | 11 | 3 | 16
N#CC1=C(N)SC(N)=C(C#N)C1c1ccc(C(F)(F)F)cc1 | -13 | x | x | x | x | x | x
CCCC#Cc1ccc(CC[C@H]2O[C@H]3CC[C@H](CO)O[C@H]3C[C@H]2NC(=O)CN2CCOCC2)cc1 | x | -7 | x | x | 4 | 2 | x
Nc1nc(-c2ccco2)c(-c2ccco2)s1 | -3 | 40* | -1 | 20 | 29 | 6 | 4
COC(=O)c1cc(C(c2ccccc2O)C2CCCO2)n2cccc(C(C)(C)C)c12 (centres undefined) | x | -1 | x | x | -1 | 5 | x
O=c1c2ccccc2sn1-c1cc(S(=O)(=O)N2CCOCC2)ccc1N1CCCC1 | 0 | 88* | -13 | -1 | 16 | 6 | 80*
COc1ccc(NC(=O)CSc2c3c(nc4ccccc24)CCCC3)c(OC)c1 | 11 | 26* | 3 | -7 | 5 | 3 | 26*
Cc1ccc(O)c(C(=O)c2cc(C#N)c(=O)n(-c3nccs3)c2)c1 | -11 | 39* | -6 | -16 | -1 | -13 | 31*
COC(=O)c1ccccc1SC1CC(=O)N(c2ccccc2)C1=O (centres undefined) | 6 | 38* | -4 | 4 | 11 | -1 | 19
SMILES | PAD4 inh | PRMT1 FP inh | TCR-CD3 inh | HTRA1 inh | ABHD4 inh | SIAE primary | PRMT1 confirm
O=C(NC(=S)Nc1cccc(S(=O)(=O)NC2=NCCC2)c1)c1cc(-c2ccco2)nc2ccccc12 | -5 | 32* | 17 | 4 | 8 | 0 | 13
COC(=O)c1ccccc1NC(=O)/C=N/O | -1 | 2 | -1 | 2 | 4 | -3 | x
CCOC(=O)Cc1csc(-n2sc3ccccc3c2=O)n1 | -4 | 88* | 2 | -56 | -4 | -18 | 89*
CN(c1cc2c(c3c1ccn3C)C1CCC2O1)C1CCCCC1 (centres undefined) | x | 1 | 3 | x | 2 | -2 | x
COc1ccc(C2C(C(=O)N3CCC(C)CC3)CC(=O)N2c2ccc(OC)cc2)cc1 (centres undefined) | x | -3 | x | x | -3 | 9 | x
C/C(CC(=O)Nc1cc(C)ccn1)=N\NC(=O)c1cccc(C)c1 | 1 | -1 | -6 | -1 | 0 | -3 | x
O=C(NC1CCCCN(Cc2cccc(Cl)c2)C1=O)c1cccc2nsnc12 (centres undefined) | x | 1 | x | x | -4 | 3 | x
O=C(COC(=O)Cc1ccc(Cl)cc1Cl)NCCC1=CCCCC1 | -5 | 6 | -11 | 2 | 5 | -5 | x
COc1ccccc1NC(=O)CSC1=NCCN1 | 14 | 31* | 2 | 2 | 0 | 2 | 21
CC(=NNC(=S)N1CC2CCC(CC2)C1)c1ccccn1 | x | 37* | 0 | 13 | 3 | 2 | -3
Fc1ccc(N=c2ssnc2Cl)c(F)c1 | -1 | 44* | -1 | 5 | 8 | 4 | 41*
Cc1ccc(/C=N/n2c(-c3cccc(Cl)c3)n[nH]c2=S)o1 | -4 | 26* | -5 | x | -5 | -1 | 13
O=S(=O)(CC1NCc2cc(F)ccc21)NCc1ccc(F)cc1 (centres undefined) | x | -3 | x | x | -6 | -4 | x
CC1(C)SCC(C(=O)O)N1C=O (centres undefined) | 0 | 26* | 0 | 1 | 12 | 2 | 2
O=C(OCCN1C(=O)c2cccc3c(N4CCOCC4)ccc(c23)C1=O)c1ccccc1Cl | -3 | 78* | 4 | -40 | -11 | -1 | 65*
O=C(NN1C(=O)/C(=C/c2cccs2)SC1=S)c1cccnc1 | -3 | 27* | 2 | x | 8 | 4 | -1
